Where “and” joins values, the source holds several entries; their conditions need not be identical. Equal entries are not always repeated.
Assays:
Type in all cases: toxicity, cell-based
[1] = test system: Fibroblast; assay: Multiplex assay against human fibroblast; conditions: number of replicates 2
Procedure, shortened: (§1)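 Live cells carried four stains from seeding: Hoechst33342, BioTracker Green Microtubule Cytoskeleton Dye, MitoTracker Red and Annexin V Alexa Fluor 680. They were imaged on a CQ1 microscope at 37°C and 5% CO2 after compound addition. Using CellPathfinder machine-learning gating, cells were split into Hoechst high-intensity objects or normal cells, normal cells into healthy, pyknosed or fragmented nuclei, and pyknosed cells into mitotic or apoptotic; tubulin, mitochondrial-mass and membrane-permeability phenotypes are per cents of healthy-nucleus cells.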

[2] = test system: HEK-293T; assay: Multiplex assay against HEK293T; conditions: human, number of replicates 2; procedure, shortened: as §1
[3] = test system: U2OS; assay: Multiplex assay against U2OS; conditions: human, number of replicates 2; procedure, shortened: as §1
[4] = 12 h, 1 µM, compound concentration 1 uM
[5] = 12 h, 10 µM, compound concentration 10 uM
[6] = 24 h, 1 µM, compound concentration 1 uM
[7] = 24 h, 10 µM, compound concentration 10 uM
[8] = 48 h, 1 µM, compound concentration 1 uM
[9] = 48 h, 10 µM, compound concentration 10 uM

SMILES: Fc1cccc(-n2cnc3c(NCc4nc5ccc(F)c(F)c5[nH]4)nc(N4CCOCC4)nc32)c1
- Population Apoptotic (%) [1, 4]: 46% and 50%
- Population Fragmented Nuclei (%) [1, 4]: 8% and 5%
- Population Healthy Nuclei (%) [1, 4]: 78% and 65%
- Population Hoechst High Intensity Objects (%) [1, 4]: 0%
- Population Membrane Permeable-Phenotype (%) [1, 4]: 5% and 4%
- Population Mitochondria Different-Phenotype (%) [1, 4]: 0%
- Population Mitotic Cells (%) [1, 4]: 53% and 49%
- Population Normal (%) [1, 4]: 99% and 100%
- Population Pyknosed Nuclei (%) [1, 4]: 12% and 28%
- Population Tubulin-Different-Phenotype (%) [1, 4]: 21% and 15%
- Total Cell Count [1, 4]: 211 and 198
- Population Apoptotic (%) [1, 5]: 55% and 40%
- Population Fragmented Nuclei (%) [1, 5]: 6% and 10%
- Population Healthy Nuclei (%) [1, 5]: 63% and 68%
- Population Hoechst High Intensity Objects (%) [1, 5]: 0%
- Population Membrane Permeable-Phenotype (%) [1, 5]: 6% and 8%
- Population Mitochondria Different-Phenotype (%) [1, 5]: 21% and 11%
- Population Mitotic Cells (%) [1, 5]: 44% and 60%
- Population Normal (%) [1, 5]: 99% and 100%
- Population Pyknosed Nuclei (%) [1, 5]: 29% and 21%
- Population Tubulin-Different-Phenotype (%) [1, 5]: 72% and 75%
- Total Cell Count [1, 5]: 152 and 213
- Population Apoptotic (%) [1, 6]: 85% and 72%
- Population Fragmented Nuclei (%) [1, 6]: 12% and 10%
- Population Healthy Nuclei (%) [1, 6]: 44% and 66%
- Population Hoechst High Intensity Objects (%) [1, 6]: 0%
- Population Membrane Permeable-Phenotype (%) [1, 6]: 13% and 5%
- Population Mitochondria Different-Phenotype (%) [1, 6]: 0%
- Population Mitotic Cells (%) [1, 6]: 14% and 27%
- Population Normal (%) [1, 6]: 100% and 99%
- Population Pyknosed Nuclei (%) [1, 6]: 42% and 22%
- Population Tubulin-Different-Phenotype (%) [1, 6]: 25% and 36%
- Total Cell Count [1, 6]: 197 and 196
- Population Apoptotic (%) [1, 7]: 44% and 42%
- Population Hoechst High Intensity Objects (%) [1, 7]: 0%
- Population Mitochondria Different-Phenotype (%) [1, 7]: 57% and 31%
- Population Mitotic Cells (%) [1, 7]: 55% and 57%
- Population Normal (%) [1, 7]: 100% and 99%
- Population Pyknosed Nuclei (%) [1, 7]: 27% and 17%
- Population Tubulin-Different-Phenotype (%) [1, 7]: 100% and 74%
- Population Apoptotic (%) [1, 8]: 85% and 90%
- Population Fragmented Nuclei (%) [1, 8]: 12% and 10%
- Population Healthy Nuclei (%) [1, 8]: 21% and 20%
- Population Hoechst High Intensity Objects (%) [1, 8]: 2% and 0%
- Population Membrane Permeable-Phenotype (%) [1, 8]: 13% and 17%
- Population Mitochondria Different-Phenotype (%) [1, 8]: 2%
- Population Mitotic Cells (%) [1, 8]: 14% and 9%
- Population Normal (%) [1, 8]: 97% and 99%
- Population Pyknosed Nuclei (%) [1, 8]: 66% and 68%
- Population Tubulin-Different-Phenotype (%) [1, 8]: 47% and 28%
- Total Cell Count [1, 8]: 172 and 174
- Population Apoptotic (%) [1, 9]: 77% and 73%
- Population Fragmented Nuclei (%) [1, 9]: 11% and 14%
- Population Healthy Nuclei (%) [1, 9]: 60% and 65%
- Population Hoechst High Intensity Objects (%) [1, 9]: 0%
- Population Membrane Permeable-Phenotype (%) [1, 9]: 1% and 2%
- Population Mitochondria Different-Phenotype (%) [1, 9]: 27% and 23%
- Population Mitotic Cells (%) [1, 9]: 22% and 26%
- Population Normal (%) [1, 9]: 100%
- Population Pyknosed Nuclei (%) [1, 9]: 28% and 19%
- Population Tubulin-Different-Phenotype (%) [1, 9]: 72% and 75%
- Total Cell Count [1, 9]: 140 and 207
- Population Apoptotic (%) [2, 4]: 54% and 71%
- Population Fragmented Nuclei (%) [2, 4]: 7% and 5%
- Population Healthy Nuclei (%) [2, 4]: 81% and 64%
- Population Hoechst High Intensity Objects (%) [2, 4]: 12% and 18%
- Population Membrane Permeable-Phenotype (%) [2, 4]: 2%
- Population Mitochondria Different-Phenotype (%) [2, 4]: 61% and 54%
- Population Mitotic Cells (%) [2, 4]: 45% and 28%
- Population Normal (%) [2, 4]: 87% and 81%
- Population Pyknosed Nuclei (%) [2, 4]: 10% and 29%
- Population Tubulin-Different-Phenotype (%) [2, 4]: 86% and 80%
- Total Cell Count [2, 4]: 334 and 362
- Population Apoptotic (%) [2, 5]: 69% and 80%
- Population Fragmented Nuclei (%) [2, 5]: 1% and 4%
- Population Healthy Nuclei (%) [2, 5]: 80% and 73%
- Population Hoechst High Intensity Objects (%) [2, 5]: 6% and 11%
- Population Membrane Permeable-Phenotype (%) [2, 5]: 2% and 3%
- Population Mitochondria Different-Phenotype (%) [2, 5]: 81% and 68%
- Population Mitotic Cells (%) [2, 5]: 30% and 20%
- Population Normal (%) [2, 5]: 93% and 88%
- Population Pyknosed Nuclei (%) [2, 5]: 18% and 22%
- Population Tubulin-Different-Phenotype (%) [2, 5]: 94%
- Total Cell Count [2, 5]: 319 and 328
- Population Apoptotic (%) [2, 6]: 65% and 77%
- Population Fragmented Nuclei (%) [2, 6]: 3% and 7%
- Population Healthy Nuclei (%) [2, 6]: 83% and 57%
- Population Hoechst High Intensity Objects (%) [2, 6]: 22% and 24%
- Population Membrane Permeable-Phenotype (%) [2, 6]: 0% and 1%
- Population Mitochondria Different-Phenotype (%) [2, 6]: 75% and 72%
- Population Mitotic Cells (%) [2, 6]: 34% and 22%
- Population Normal (%) [2, 6]: 77% and 75%
- Population Pyknosed Nuclei (%) [2, 6]: 12% and 35%
- Population Tubulin-Different-Phenotype (%) [2, 6]: 88% and 80%
- Total Cell Count [2, 6]: 263 and 293
- Population Apoptotic (%) [2, 7]: 82% and 62%
- Population Fragmented Nuclei (%) [2, 7]: 3% and 2%
- Population Healthy Nuclei (%) [2, 7]: 85% and 88%
- Population Hoechst High Intensity Objects (%) [2, 7]: 13% and 15%
- Population Membrane Permeable-Phenotype (%) [2, 7]: 1% and 2%
- Population Mitochondria Different-Phenotype (%) [2, 7]: 83% and 82%
- Population Mitotic Cells (%) [2, 7]: 17% and 37%
- Population Normal (%) [2, 7]: 86% and 84%
- Population Pyknosed Nuclei (%) [2, 7]: 10% and 8%
- Population Tubulin-Different-Phenotype (%) [2, 7]: 93% and 94%
- Total Cell Count [2, 7]: 366 and 334
- Population Apoptotic (%) [2, 8]: 69% and 80%
- Population Fragmented Nuclei (%) [2, 8]: 5% and 7%
- Population Healthy Nuclei (%) [2, 8]: 82% and 60%
- Population Hoechst High Intensity Objects (%) [2, 8]: 23% and 24%
- Population Membrane Permeable-Phenotype (%) [2, 8]: 1% and 3%
- Population Mitochondria Different-Phenotype (%) [2, 8]: 84% and 70%
- Population Mitotic Cells (%) [2, 8]: 30% and 19%
- Population Normal (%) [2, 8]: 76% and 75%
- Population Pyknosed Nuclei (%) [2, 8]: 11% and 32%
- Population Tubulin-Different-Phenotype (%) [2, 8]: 88% and 73%
- Total Cell Count [2, 8]: 251 and 297
- Population Apoptotic (%) [2, 9]: 89% and 85%
- Population Fragmented Nuclei (%) [2, 9]: 4% and 5%
- Population Healthy Nuclei (%) [2, 9]: 85% and 83%
- Population Hoechst High Intensity Objects (%) [2, 9]: 13% and 16%
- Population Membrane Permeable-Phenotype (%) [2, 9]: 1% and 0%
- Population Mitochondria Different-Phenotype (%) [2, 9]: 92%
- Population Mitotic Cells (%) [2, 9]: 10% and 14%
- Population Normal (%) [2, 9]: 86% and 83%
- Population Pyknosed Nuclei (%) [2, 9]: 10%
- Population Tubulin-Different-Phenotype (%) [2, 9]: 96% and 94%
- Total Cell Count [2, 9]: 333 and 303
- Population Fragmented Nuclei (%) [3, 4]: 13%
- Population Healthy Nuclei (%) [3, 4]: 59% and 53%
- Population Hoechst High Intensity Objects (%) [3, 4]: 0%
- Population Membrane Permeable-Phenotype (%) [3, 4]: 2% and 5%
- Population Mitochondria Different-Phenotype (%) [3, 4]: 5% and 0%
- Population Normal (%) [3, 4]: 99% and 100%
- Population Pyknosed Nuclei (%) [3, 4]: 27% and 32%
- Population Tubulin-Different-Phenotype (%) [3, 4]: 68% and 31%
- Population Apoptotic (%) [3, 5]: 86% and 90%
- Population Hoechst High Intensity Objects (%) [3, 5]: 0%
- Population Membrane Permeable-Phenotype (%) [3, 5]: 33% and 45%
- Population Mitochondria Different-Phenotype (%) [3, 5]: 33% and 52%
- Population Mitotic Cells (%) [3, 5]: 13% and 9%
- Population Normal (%) [3, 5]: 100% and 99%
- Population Pyknosed Nuclei (%) [3, 5]: 41% and 57%
- Population Tubulin-Different-Phenotype (%) [3, 5]: 100% and 78%
- Population Apoptotic (%) [3, 6]: 63% and 97%
- Population Fragmented Nuclei (%) [3, 6]: 8% and 19%
- Population Healthy Nuclei (%) [3, 6]: 14% and 15%
- Population Hoechst High Intensity Objects (%) [3, 6]: 5% and 3%
- Population Membrane Permeable-Phenotype (%) [3, 6]: 12% and 28%
- Population Mitochondria Different-Phenotype (%) [3, 6]: 12% and 23%
- Population Normal (%) [3, 6]: 95% and 96%
- Population Pyknosed Nuclei (%) [3, 6]: 77% and 64%
- Population Tubulin-Different-Phenotype (%) [3, 6]: 37% and 73%
- Population Apoptotic (%) [3, 7]: 90% and 94%
- Population Hoechst High Intensity Objects (%) [3, 7]: 0% and 1%
- Population Mitochondria Different-Phenotype (%) [3, 7]: 100% and 69%
- Population Mitotic Cells (%) [3, 7]: 9% and 5%
- Population Normal (%) [3, 7]: 100% and 98%
- Population Pyknosed Nuclei (%) [3, 7]: 55% and 76%
- Population Tubulin-Different-Phenotype (%) [3, 7]: 100% and 65%
- Population Apoptotic (%) [3, 8]: 87% and 100%
- Population Fragmented Nuclei (%) [3, 8]: 8% and 21%
- Population Healthy Nuclei (%) [3, 8]: 2% and 8%
- Population Hoechst High Intensity Objects (%) [3, 8]: 6%
- Population Membrane Permeable-Phenotype (%) [3, 8]: 100% and 42%
- Population Mitotic Cells (%) [3, 8]: 12% and 0%
- Population Normal (%) [3, 8]: 93%
- Population Pyknosed Nuclei (%) [3, 8]: 89% and 70%
- Population Tubulin-Different-Phenotype (%) [3, 8]: 100% and 94%
- Population Apoptotic (%) [3, 9]: 100% and 99%
- Population Healthy Nuclei (%) [3, 9]: 4% and 10%
- Population Hoechst High Intensity Objects (%) [3, 9]: 0%
- Population Membrane Permeable-Phenotype (%) [3, 9]: 100% and 60%
- Population Mitochondria Different-Phenotype (%) [3, 9]: 50% and 93%
- Population Mitotic Cells (%) [3, 9]: 0%
- Population Normal (%) [3, 9]: 100%
- Population Pyknosed Nuclei (%) [3, 9]: 46% and 81%
- Population Tubulin-Different-Phenotype (%) [3, 9]: 100% and 73%
